Source: ChEMBL document CHEMBL1138326, “Structure-based design, synthesis, and biological evaluation of indomethacin derivatives as cyclooxygenase-2 inhibiting nitric oxide donors” (J Med Chem, 2007)
pIC50: −log10 of the molar value.

Experiments:
[1] = target: T1, Prostaglandin G/H synthase 1 (Homo sapiens, UniProt P23219); test: Inhibition of COX1 in human whole blood assessed as effect on A23187-induced thromboxane B2 production; type: tissue-based
[2] = target: T1, Prostaglandin G/H synthase 1; test: Inhibition of COX1 in human whole blood assessed as effect on A23187-induced thromboxane B2 production at 100 uM relative to control; values are per cent of control
[3] = target: T1, Prostaglandin G/H synthase 1; test: Inhibition of COX1 in human whole blood assessed as effect on A23187-induced thromboxane B2 production at 10 uM relative to control; values are per cent of control
[4] = target: T1, Prostaglandin G/H synthase 1; test: Inhibition of COX1 in human whole blood assessed as effect on A23187-induced thromboxane B2 production at 3 uM relative to control; values are per cent of control
Homo sapiens = organism: Homo sapiens; test: Selectivity for human COX2 over human COX1
[5] = target: T1, Prostaglandin G/H synthase 1; test: Inhibition of COX1 in human whole blood assessed as effect on A23187-induced thromboxane B2 production at 1 uM relative to control; values are per cent of control
[6] = target: T2, Prostaglandin G/H synthase 2 (Homo sapiens) (UniProt P35354); test: Inhibition of COX2 in human whole blood assessed as effect on LPS-induced thromboxane B2 production at 30 uM relative to control; values are per cent of control
T2 sequence (whole entry): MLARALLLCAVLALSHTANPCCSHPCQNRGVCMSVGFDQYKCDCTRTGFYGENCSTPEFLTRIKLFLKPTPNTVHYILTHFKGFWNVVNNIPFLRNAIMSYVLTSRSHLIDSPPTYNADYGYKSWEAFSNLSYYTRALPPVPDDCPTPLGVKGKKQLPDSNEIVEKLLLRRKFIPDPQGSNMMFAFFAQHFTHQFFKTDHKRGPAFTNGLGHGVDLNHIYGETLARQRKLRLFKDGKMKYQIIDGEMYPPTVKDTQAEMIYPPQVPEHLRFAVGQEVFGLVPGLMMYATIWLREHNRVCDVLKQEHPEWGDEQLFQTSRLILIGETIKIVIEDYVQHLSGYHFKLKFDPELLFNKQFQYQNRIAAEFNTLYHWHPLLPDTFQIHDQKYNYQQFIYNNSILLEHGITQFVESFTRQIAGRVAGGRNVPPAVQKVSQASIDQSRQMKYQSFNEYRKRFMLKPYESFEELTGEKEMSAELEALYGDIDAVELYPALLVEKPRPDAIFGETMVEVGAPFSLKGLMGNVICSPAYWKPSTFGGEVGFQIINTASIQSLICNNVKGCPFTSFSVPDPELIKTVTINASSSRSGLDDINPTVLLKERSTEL

[7] = target: T1, Prostaglandin G/H synthase 1; test: Inhibition of COX1 in human whole blood assessed as effect on A23187-induced thromboxane B2 production at 30 uM relative to control; values are per cent of control
[8] = target: T1, Prostaglandin G/H synthase 1; test: Inhibition of COX1 in human whole blood assessed as effect on A23187-induced thromboxane B2 production at 0.3 uM relative to control; values are per cent of control
Rattus norvegicus [9] = test: Antiinflammatory activity against intrapouch dosed Sprague-Dawley rat carrageenan air-pouch model assessed as reduction of prostaglandin E2 at 45 umol/kg; type: functional; design: scale not given: the % may be the effect or the level left
Method in brief: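 Air pouch made with 20 mL sterile air sc on day -6 and 10 mL more on day -3; rats fasted 18 h. Compound in 0.5% methocel injected into the pouch 1 h before carrageenan (1 mL of 1.0% in saline). After 4 h, exudate recovered with PBS/heparin and assayed for PGE2 by enzyme immunoassay.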

Rattus norvegicus [10] = test: Antiinflammatory activity against Sprague-Dawley rat carrageenan air-pouch model assessed as reduction of prostaglandin E2 at 45 umol/kg, po; type: functional; design: scale not given: the % may be the effect or the level left
Method in brief: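 Air pouches raised by sc injection of 20 mL sterile air (day -6) plus 10 mL on day -3; rats fasted 18 h. Compound suspended in 0.5% methocel given orally 1 h before intrapouch carrageenan (1 mL of 1.0% in saline). Exudate collected 4 h later after PBS/heparin lavage; PGE2 by enzyme immunoassay. Means ± SEM, n = 6–22; ANOVA with Dunnett's test vs vehicle.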

T1 sequence (P23219 whole entry): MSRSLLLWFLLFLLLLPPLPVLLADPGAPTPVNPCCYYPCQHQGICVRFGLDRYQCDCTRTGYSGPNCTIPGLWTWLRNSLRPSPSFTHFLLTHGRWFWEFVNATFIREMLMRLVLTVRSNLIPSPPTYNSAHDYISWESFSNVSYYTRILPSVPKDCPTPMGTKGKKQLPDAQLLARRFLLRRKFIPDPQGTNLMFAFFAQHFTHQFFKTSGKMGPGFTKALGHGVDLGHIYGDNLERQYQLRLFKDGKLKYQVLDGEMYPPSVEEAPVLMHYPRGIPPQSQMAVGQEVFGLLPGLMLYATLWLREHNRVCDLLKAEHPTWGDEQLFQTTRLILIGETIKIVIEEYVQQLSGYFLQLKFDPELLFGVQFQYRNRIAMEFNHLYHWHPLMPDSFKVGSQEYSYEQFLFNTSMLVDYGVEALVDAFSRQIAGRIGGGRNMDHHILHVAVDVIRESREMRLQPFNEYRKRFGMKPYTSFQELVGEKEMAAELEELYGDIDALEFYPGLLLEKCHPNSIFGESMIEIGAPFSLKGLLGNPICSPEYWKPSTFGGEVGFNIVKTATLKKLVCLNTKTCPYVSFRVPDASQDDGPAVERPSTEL

| Compound | pIC50 [1] | residual activity [2] [%] | residual activity [3] [%] | residual activity [4] [%] | residual activity [5] [%] | also measured |
| --- | --- | --- | --- | --- | --- | --- |
| COc1ccc2c(c1)c(CC(=O)NOCc1ccccc1)c(C)n2C(=O)c1ccc(Cl)cc1 | > 6.52 | 0 | – | – | – | – |
| COc1cc2c(CC(=O)O)c(C)n(C(=O)c3ccc(Cl)cc3)c2cc1Cl | 5.80 | 13 | 24 | 41 | 61 | Ratio IC50 (Homo sapiens): 0.4; residual activity [6]: 0%; residual activity [7]: 2% |
| COc1ccc2c(c1)c(CCO)c(C)n2CC1CCCCC1 | – | 95 | – | – | – | – |
| Cc1c(CC(=O)NCCCO)c2cc(O)ccc2n1C(=O)c1ccc(Cl)cc1 | 5.27 | 8 | 40 | 58 | 83 | residual activity [6]: 4%; residual activity [7]: 7% |
| CCOC(=O)Cc1c(C)n(CC2CCCCC2)c2ccc(OC)cc12 | – | 85 | – | – | – | – |
| COc1ccc2c(c1Cl)c(CC(=O)OCc1ccccc1)c(C)n2C(=O)c1ccc(Cl)cc1 | < 4.00 | 65 | – | – | – | – |
| COc1cc2c(CC(=O)OCc3ccccc3)c(C)n(C(=O)c3ccc(Cl)cc3)c2cc1Cl | < 4.00 | 58 | – | – | – | – |
| COc1ccc2c(c1)c(CC(=O)NCCCO[N+](=O)[O-])c(C)n2CC1CCCCC1 | – | 100 | – | – | – | – |
| COc1ccc2c(c1)c(CC(=O)NC(CO[N+](=O)[O-])(CO[N+](=O)[O-])CO[N+](=O)[O-])c(C)n2C(=O)c1ccc(Cl)cc1 | 5.92 | 1 | 11 | 16 | 50 | – |
| COc1ccc2c(c1)c(CC(=O)NCCCO[N+](=O)[O-])c(C)n2Cc1ccc(S(C)(=O)=O)cc1 | – | 53 | – | – | – | – |
| COc1ccc2c(c1)c(CCN)c(C)n2C(=O)c1ccc(Cl)cc1 | < 5.00 | 1 | 100 | – | 100 | residual activity [6]: 78% |
| Cc1c(CC(=O)O)c2cc(O)ccc2n1C(=O)c1ccc(Cl)cc1 | – | 18 | 55 | 80 | 100 | residual activity [6]: 0% |
| COc1ccc2c(c1)c(CC(=O)O)c(C)n2C(=O)c1ccc(Cl)cc1 [INDOMETHACIN] | – | – | – | – | – | Activity (Rattus norvegicus [9]): 97% |
| COc1ccc2c(c1)c(CC(=O)O)c(C)n2CC1CCCCC1 | – | 85 | – | – | – | – |
| COc1ccc2c(c1)c(CC(=O)NOC(C)=O)c(C)n2C(=O)c1ccc(Cl)cc1 | 5.44 | 7 | 34 | – | 68 | – |
| COc1ccc2c(c1)c(CC(=O)O)c(C)n2Cc1ccc(S(C)(=O)=O)cc1 | – | 87 | – | – | – | – |
| COc1ccc2c(c1)c(CCO[N+](=O)[O-])c(C)n2CC1CCCCC1 | – | 93 | – | – | – | – |
| COc1ccc2c(c1)c(CCNS(=O)(=O)c1ccc(CO[N+](=O)[O-])cc1)c(C)n2C(=O)c1ccc(Cl)cc1 | 5.72 | 12 | 23 | – | 68 | – |
| COc1ccc2c(c1)c(CC(=O)N(OC(C)=O)C(C)=O)c(C)n2C(=O)c1ccc(Cl)cc1 | > 6.00 | 6 | 14 | – | 39 | – |

Second part, led by results:

| pIC50 [1] | residual activity [2] [%] | residual activity [3] [%] | residual activity [4] [%] | residual activity [5] [%] | Compound | also measured |
| --- | --- | --- | --- | --- | --- | --- |
| > 6.52 | 1 | – | – | – | COc1ccc2c(c1)c(CC(=O)NOCCCO)c(C)n2C(=O)c1ccc(Cl)cc1 | Ratio IC50 (Homo sapiens): < 0.4; residual activity [8]: 28% |
| > 6.00 | – | – | – | – | COc1ccc2c(c1)c(CCNC(=O)c1ccc(CO[N+](=O)[O-])cc1)c(C)n2C(=O)c1ccc(Cl)cc1 | – |
| < 4.00 | 65 | 92 | – | 100 | Cc1c(CC(=O)NCCCO[N+](=O)[O-])c2cc(OS(N)(=O)=O)ccc2n1C(=O)c1ccc(Cl)cc1 | Ratio IC50 (Homo sapiens): > 4; residual activity [6]: 46% |
| – | 62 | 74 | – | 83 | COc1ccc2c(c1)c(CCOC(=O)NCCCO[N+](=O)[O-])c(C)n2C(=O)c1ccc(Cl)cc1 | – |
| – | 61 | 100 | – | 100 | COc1ccc2c(c1)c(CCOC(=O)NS(=O)(=O)NCCCO[N+](=O)[O-])c(C)n2C(=O)c1ccc(Cl)cc1 | – |
| 5.62 | 1 | 23 | 46 | 64 | COc1ccc2c(c1)c(CC(=O)NCCCCO)c(C)n2C(=O)c1ccc(Cl)cc1 | Ratio IC50 (Homo sapiens): 2 |
| – | 76 | – | – | – | COc1ccc2c(c1)c(CCP(=O)(O)O)c(C)n2C(=O)c1ccc(Cl)cc1 | – |
| – | 44 | – | – | – | COc1ccc2c(c1)c(CCOC(=O)NS(=O)(=O)OCCCO[N+](=O)[O-])c(C)n2C(=O)c1ccc(Cl)cc1 | – |
| 5.64 | 0 | 16 | 18 | 76 | COc1ccc2c(c1)c(CCO)c(C)n2C(=O)c1ccc(Cl)cc1 | – |
| 5.43 | 6 | 33 | 51 | 73 | COc1ccc2c(c1)c(CCNS(=O)(=O)CCCO)c(C)n2C(=O)c1ccc(Cl)cc1 | Activity (Rattus norvegicus [9]): 98%; Ratio IC50 (Homo sapiens): 3.5; residual activity [8]: 82%; residual activity [6]: 0%; Activity (Rattus norvegicus [10]): 96%; residual activity [7]: 23% |
| – | 15 | 73 | – | 69 | COc1ccc2c(c1)c(CCO[N+](=O)[O-])c(C)n2C(=O)c1ccc(Cl)cc1 | – |
| 5.52 | 2 | 29 | – | 93 | COc1ccc2c(c1)c(CCNC(=O)NCCCO[N+](=O)[O-])c(C)n2C(=O)c1ccc(Cl)cc1 | Ratio IC50 (Homo sapiens): 0.3 |
| 5.55 | 2 | 29 | – | 84 | COc1ccc2c(c1)c(CC(=O)NO)c(C)n2C(=O)c1ccc(Cl)cc1 [OXAMETACIN] | – |
| > 6.00 | 1 | 3 | 20 | – | COc1ccc2c(c1)c(CC(=O)NOCCO)c(C)n2C(=O)c1ccc(Cl)cc1 | – |
| 5.33 | 1 | 27 | 74 | – | Cc1c(CC(=O)NCCCO[N+](=O)[O-])c2cc(O)ccc2n1C(=O)c1ccc(Cl)cc1 | residual activity [6]: 2%; residual activity [7]: 1% |
| 5.59 | 3 | 25 | 45 | 78 | COc1ccc2c(c1)c(CC(=O)NCC(C)(C)CO[N+](=O)[O-])c(C)n2C(=O)c1ccc(Cl)cc1 | residual activity [7]: 3% |
| 4.96 | 16 | 57 | 68 | 100 | COc1ccc2c(c1)c(CCNS(=O)(=O)CCCO[N+](=O)[O-])c(C)n2C(=O)c1ccc(Cl)cc1 | Activity (Rattus norvegicus [9]): 59%; residual activity [6]: 7%; Activity (Rattus norvegicus [10]): 44%; residual activity [7]: 20% |
